Results collected from several papers.
Protocols differ between the studies behind these lines.
Organism: Staphylococcus aureus
Effect on: microbial growth

The MIC of `CO[C@H]1[C@H](O[C@H]([C@H]2O[C@@H](n3ccc(=O)[nH]c3=O)[C@H](O)[C@@H]2O)[C@H](NCCCNC(=O)[C@H](CC(C)C)NC(=O)[C@@H](NC(=O)N[C@H](C(=O)O)C(C)C)[C@@H]2CCNC(=N)N2)C(=O)O)O[C@H](CN)[C@H]1O` is reported as > 80 mg/L (NEWMAN).
For `O=C(CCc1cc(O)c(O)c(O)c1)NCCCCCCCC[P+](c1ccccc1)(c1ccccc1)c1ccccc1.[Br-]`, the MIC was 8 mg/L (broth dilution; ATCC43300 MRSA; 18 h).
With `C[C@@H](O)[C@H]1C(=O)N2C(C(=O)O)=C(S[C@@H]3CN[C@H](C(=O)N(C)C)C3)[C@H](C)[C@H]12` the MIC was 32 mg/L (MRSA).
The MIC of `O=C(O)c1cn(C2CC2)c2cc(N3CCNCC3)c(F)cc2c1=O` is reported as 0.49 mg/L (broth dilution; ATCC25923).
For `CC(C)Oc1c(NC(=O)c2ccc(NC(=O)[C@H](CC(N)=O)NC(=O)c3ccc(NC(=O)Cc4ccc(C#N)cc4)cc3)cc2)ccc(C(=O)Nc2ccc(C(=O)O)cc2)c1O`, the MIC was > 64 mg/L (ATCC29213).
`CC1(C)S[C@@H]2[C@H](NC(=O)[C@H](N)c3ccccc3)C(=O)N2[C@H]1C(=O)O` has an MIC of 0.02 mg/L (broth dilution).
The MIC of `CN[C@H](CC(C)C)C(=O)N[C@H]1C(=O)N[C@@H](CC(N)=O)C(=O)N[C@H]2C(=O)N[C@H]3C(=O)N[C@H](C(=O)N[C@H](C(=O)O)c4cc(O)cc(O)c4-c4cc3ccc4O)[C@H](O)c3ccc(c(Cl)c3)Oc3cc2cc(c3O[C@@H]2O[C@H](CO)[C@@H](O)[C@H](O)[C@H]2O[C@H]2C[C@](C)(N)[C@H](O)[C@H](C)O2)Oc2ccc(cc2Cl)[C@H]1O` is reported as 1 mg/L (broth dilution; 16339).
`COc1ccc(-c2nc3ccccc3[nH]2)cc1O` has an MIC of 128 mg/L (broth dilution; ATCC29213 MSSA).
`C/C=C(\C)c1cc(OC(=O)c2c(C)c(Cl)c(O)c(Cl)c2O)c(C)c(O)c1C(=O)O` has an MIC of 64 mg/L (broth dilution; MRSA).
For `O=S(=O)(NCCNC/C=C/c1ccc(Br)cc1)c1cccc2cnccc12`, the MIC was > 30 µM (NCTC8325).
For `CC(C)Oc1c(NC(=O)c2ccc(NC(=O)[C@H](CC(N)=O)NC(=O)c3ccc(NC(=O)c4ccc([N+](=O)[O-])cc4)cc3)cc2)ccc(C(=O)Nc2ccc(C(=O)O)c(F)c2)c1O`, the MIC was 2 mg/L (ATCC29213).
`CC1(C(=O)O)CCC(C(=O)Nc2ccc(Nc3ccccc3)cc2)C1(C)C` (stereo not shown) gave an MIC of > 128 mg/L.
`C[C@@H](O)[C@H]1C(=O)N2C(C(=O)O)=C(S[C@@H]3CN[C@H](C(=O)N(C)C)C3)[C@H](C)[C@H]12` gave an MIC of 8 µM (broth dilution; KCTC1621; 16 h).
With `COc1ccc(-c2nc3ccc(C)cc3[nH]2)cc1OC` the MIC was 128 mg/L (broth dilution; ATCC29213 MSSA).
The MIC of `C/C=C(\C)c1cc(O)c(C)c(OC(=O)c2c(C)c(Cl)c(O)c(Cl)c2O)c1` is reported as 8 mg/L (broth dilution; 16339).
`Nc1c(C(=O)Nc2ccc(C3=NCCN3)cc2)cccc1C(=O)Nc1ccc(C2=NCCN2)cc1` gave an MIC of > 64 mg/L.
With `COc1cccc(OC)c1C(=O)N[C@@H]1C(=O)N2[C@@H]1SC(C)(C)[C@@H]2C(=O)O` the MIC was 37.5 µM (129; clinical isolate).
The MIC of `Cc1cc(=O)[nH]n1C(=O)c1ccc(-n2c(C)ccc2C)cc1` is reported as 125 mg/L (broth dilution; ATCC11632; 18 h).
With `Cc1ccc2nc(-c3ccc([N+](=O)[O-])cc3)[nH]c2c1` the MIC was 128 mg/L (broth dilution; ATCC29213 MSSA).
`CNc1cccc2cc(C(=O)NCCc3cccc(C(=O)O)c3)c(=O)[nH]c12` has an MIC of > 64 mg/L (ATCC29213).
`COc1c(C)c(OC(=O)c2ccccc2)c(C)c(O)c1C(=O)/C=C/c1ccccc1` has an MIC of 5000 mg/L (broth dilution; ATCC25923).
The MIC of `CC(=O)Nc1nc(C)c(-c2ccc(Cl)c(S(=O)(=O)NCCO)c2)s1` is reported as > 30 µM (NCTC8325).
`Cc1ccc2nc(-c3ccc(F)cc3)n(Cc3ccccc3)c2c1` has an MIC of 64 mg/L (broth dilution; ATCC29213 MSSA).
With `Cc1cc(C)cc(NC(=O)Nc2ccc(N3CCCCC3)cc2)c1` the MIC was > 128 mg/L.
`Fc1ccccc1NCc1ccc(Oc2ccccn2)cc1` gave an MIC of 1.6 mg/L.
`CC(C)Oc1c(NC(=O)c2ccc(NC(=O)[C@H](CC(N)=O)NC(=O)c3ccc(NC(=O)c4ccc(C#N)s4)cc3)cc2)ccc(C(=O)Nc2ccc(C(=O)O)cc2)c1O` gave an MIC of 0.25 mg/L (ATCC29213).
The MIC of `Cc1ccc(-n2nc(C(C)(C)C)cc2NC(=O)Nc2ccc(OCCN3CCOCC3)c3ccccc23)cc1` is reported as > 30 µM (NCTC8325).
With `C/C=C(\C)c1cc(O)c(C)c(OC(=O)c2c(C)cc(O)c(Cl)c2O)c1` the MIC was 32 mg/L (broth dilution; 6917).
For `O=C1NC(=S)N/C1=C\c1ccc(-c2ccc(N(c3ccccc3)c3ccccc3)cc2)cc1`, the MIC was > 1000 mg/L (broth dilution; ATCC6538).
With `C[S+]([O-])c1ccc(-c2nc(-c3ccc(F)cc3)c(-c3ccncc3)[nH]2)cc1` (stereo not shown) the MIC was > 30 µM (NCTC8325).
`COc1cc(C(=O)Nc2ccc(C(=O)N[C@@H](CC(N)=O)C(=O)Nc3ccc(C(=O)Nc4ccc(C(=O)Nc5ccc(C(=O)O)cc5)c(O)c4OC(C)C)cc3)cc2)ccc1C#N` gave an MIC of > 64 mg/L (ATCC29213).
`Clc1ccc(-c2nc3ccccc3n2Cc2ccccc2)cc1Cl` gave an MIC of 8 mg/L (broth dilution; ATCC29213 MSSA).
The MIC of `O=C1NC(=S)N/C1=C\c1c2ccccc2c(-c2ccc(N(c3ccccc3)c3ccccc3)cc2)c2ccccc12` is reported as > 1000 mg/L (broth dilution; ATCC43300).
`O=C1NC(=O)/C(=C\c2ccc3nccnc3c2)S1` gave an MIC of > 30 µM (NCTC8325).
The MIC of `Cc1cc(/C=C2\Sc3ccccc3N2CCCN2CCCCC2)c2ccccc2[n+]1C.[I-]` is reported as 8 mg/L (broth dilution; ATCCBAA44).
For `C/C=C(\C)c1cc(OC(=O)c2c(O)c(C)c(O)c(Cl)c2/C(C)=C/C)c(C)c(O)c1C(=O)O`, the MIC was 32 mg/L (broth dilution; 745524).
For `CC[C@H]1OC(=O)[C@H](C)[C@@H](O[C@H]2C[C@@](C)(OC)[C@@H](O)[C@H](C)O2)[C@H](C)[C@@H](O[C@@H]2O[C@H](C)C[C@H](N(C)C)[C@H]2O)[C@](C)(O)C[C@@H](C)C(=O)[C@H](C)[C@@H](O)[C@]1(C)O`, the MIC was 37.5 µM (147; clinical isolate).
`CC(=O)NC[C@H]1CN(c2ccc(N3CCOCC3)c(F)c2)C(=O)O1` has an MIC of 2 mg/L (broth dilution; MRSA NRS384 USA300; drug-resistant strain).
`O=C(O)CN1C(=O)/C(=C/c2ccc(-c3ccc(N(c4ccccc4)c4ccccc4)cc3)cc2)NC1=S` has an MIC of 1.95 mg/L (broth dilution; ATCC6538).
With `COc1cccc(-c2nc3ccccc3n2Cc2ccccc2)c1` the MIC was 256 mg/L (broth dilution; ATCC29213 MSSA).
`Cn1cc(NC(=O)C(CC(N)=O)NC(=O)c2ccc(NC(=O)c3ccc(C#N)cc3)cc2)cc1-c1nc2ccc(C(=O)Nc3ccc(C(=O)O)cc3)c(O)c2[nH]1` (stereo not shown) has an MIC of > 64 mg/L (ATCC29213).
For `Cc1cccc(-c2[nH]c(C(C)(C)C)nc2-c2ccc3nccnc3c2)n1`, the MIC was > 30 µM (NCTC8325).
The MIC of `CC(C)Oc1c(NC(=O)c2ccc(NC(=O)[C@H](CC(N)=O)NC(=O)c3ccc(NC(=O)c4ccc(C#N)cc4)cc3)cc2)ccc(C(=O)Nc2ccncc2)c1O` is reported as > 64 mg/L (ATCC29213).
For `CC1(C)S[C@@H]2[C@H](NC(=O)COc3ccccc3)C(=O)N2[C@H]1C(=O)O`, the MIC was > 128 mg/L (MRSA; 18 h).
With `CCCCCCC#Cc1cncc(-c2nnc(SCc3ccc([N+](=O)[O-])cc3)n2C)c1` the MIC was ≥ 20 mg/L (MRSA; drug-resistant strain).
The MIC of `COc1cc2/c(=N/c3ccc(Br)cc3F)nc[nH]c2cc1OCC1CCN(C)CC1` is reported as > 30 µM (NCTC8325).
With `Fc1cccc(Cl)c1-c1nc2ccccc2[nH]1` the MIC was 64 mg/L (broth dilution; ATCC29213 MSSA).
`C[n+]1ccc(/C=C2\Sc3ccccc3N2CCCN2CCCCC2)c2ccccc21.[I-]` gave an MIC of 4 mg/L (broth dilution; ATCCBAA44).
With `CN1CCN=C1c1ccc(NC(=O)c2ccc(C(=O)Nc3ccc(C4=NCCN4C)cc3)cc2)cc1` the MIC was 8 mg/L.
With `Cn1cc(C2=C(c3ccc(Cl)cc3Cl)C(=O)NC2=O)c2ccccc21` the MIC was > 30 µM (NCTC8325).
`O=C1NC(=S)S/C1=C\c1ccc(-c2ccc(N(c3ccccc3)c3ccccc3)cc2)cc1` has an MIC of 250 mg/L (broth dilution; ATCC25923).
`CSc1nc(Cl)cc(Sc2nnc(-c3cc(C(F)(F)F)cc(C(F)(F)F)c3)[nH]2)n1` gave an MIC of 2.1 µM (83254).
The MIC of `CC1(C)S[C@@H]2[C@H](NC(=O)[C@H](N)c3ccccc3)C(=O)N2[C@H]1C(=O)O` is reported as 16 mg/L (broth dilution; 16162).
For `O=C1NN=C(N=Cc2ccc(O)c(O)c2)C1=NNn1c(-c2ccccc2)nc2ccccc2c1=O`, the MIC was 107 µM (broth dilution; 24 h).
The MIC of `C=CCn1c(-c2ccc(Cl)cc2)nc2ccccc21` is reported as 64 mg/L (broth dilution; ATCC29213 MSSA).
The MIC of `COc1c(C)c(OC)c2c(c1C)OC(c1ccccc1)CC2=O` (stereo not shown) is reported as 5000 mg/L (broth dilution; ATCC25923).
`O=C(O)CN1C(=O)/C(=C/c2ccc(-c3ccc(N(c4ccccc4)c4ccccc4)cc3)c3ccccc23)SC1=S` has an MIC of 1000 mg/L (broth dilution; ATCC6538).
`O=C(O)c1cn(C2CC2)c2cc(N3CCNCC3)c(F)cc2c1=O` has an MIC of 0.31 mg/L (ATCC43300; drug-resistant strain).
